Compound activity as filed in PubChem.
proCasp3 act: activates human procaspase-3. recombinant procaspase-3 D3A, Ac-DEVD-pNA absorbance 405 nm. hit rate 0.11% among 330,000. AID 463141. activation, % at 8.5 µM;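 active means activation above the mean of all tested compounds plus 3 SD, cut at about 21% in these data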;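 further: 0% = DMSO alone and 100% = DMSO wells spiked with extra 5 µM PC-3 D3A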
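material = Procaspase-3 D3A mutant | probe or stimulus = Ac-DEVD-pNA | compound = single dose, 8.5 µM nominal compound, 0.8% DMSO | timing = 1 h preincubation, 2 h reaction | measured by = 405 nm absorbance of p-nitroaniline, reads at 0 and 120 min | benchmarks = DMSO-only low control, 5 µM PC-3 D3A high control | repeats = singlicate, each compound tested once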
LYPLA1 counter: blocks human lysophospholipase 1, a PME1 counter-screen. O75608. recombinant LYPLA1, FP-Rh probe fluorescence polarization. inhibition, % at 5.9 µM. hit rate 0.16% among 320,000. AID 2174;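 active means inhibition above the mean of all tested compounds plus 3 SD, set per campaign, cut at about 14% in these data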;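 further: inhibitors block serine hydrolase probe labeling of LYPLA1 so polarization falls; 0% = enzyme with DMSO and 100% = wells lacking LYPLA1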
proCasp7 act: counter-screen for procaspase-3 activators: activators of human procaspase-7. P55210. recombinant procaspase-7, Ac-DEVD-pNA absorbance 405 nm; D23A/D198A/D206A triple mutant, cannot self-cleave; scale: DMSO 0, 5 µM enzyme 100. activation, % at 8.5 µM. hit rate 0.093% among 330,000. AID 463210;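 active means percent activation above the screen-wide mean plus 3 SD, cut at about 25% in these data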
Target sequence (P55210 whole entry D23A/D198A/D206A): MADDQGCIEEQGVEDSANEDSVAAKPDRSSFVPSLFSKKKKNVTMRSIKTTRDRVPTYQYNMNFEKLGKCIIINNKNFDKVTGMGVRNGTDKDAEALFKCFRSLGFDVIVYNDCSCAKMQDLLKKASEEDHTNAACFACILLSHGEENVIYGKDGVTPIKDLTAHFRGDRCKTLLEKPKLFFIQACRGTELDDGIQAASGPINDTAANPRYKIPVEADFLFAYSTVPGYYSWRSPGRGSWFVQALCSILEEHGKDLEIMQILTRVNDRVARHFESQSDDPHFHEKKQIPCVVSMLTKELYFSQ
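Assay system – Uncleavable procaspase-7 mutant enzyme · Quantity – 2 µM procaspase-7 mutant as dispensed · Times – 1 h preincubation, 2 h reaction · Dosing – single nominal 8.5 µM compound dose, 0.8% DMSO final · Buffer or medium – Zinc-free 50 mM HEPES buffer, pH 7.4, with NaCl and Triton X-100 · Detection – Epi-absorbance of released pNA at 405 nm, two timepoints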
LYPLA2 counter: counter-screen for PME1 inhibitors: inhibitors of human LYPLA2; O95372; recombinant LYPLA2, FP-Rh probe fluorescence polarization; inhibition, % at 5.9 µM; hit rate 0.38% among 320,000; AID 2177;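 active means inhibition above the screen-wide mean plus 3 SD, limit set per campaign, cut at about 26% in these data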;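 further: 0% = LYPLA2 with DMSO and 100% = wells lacking LYPLA2 enzyme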
Target sequence (O95372 whole entry, looked up): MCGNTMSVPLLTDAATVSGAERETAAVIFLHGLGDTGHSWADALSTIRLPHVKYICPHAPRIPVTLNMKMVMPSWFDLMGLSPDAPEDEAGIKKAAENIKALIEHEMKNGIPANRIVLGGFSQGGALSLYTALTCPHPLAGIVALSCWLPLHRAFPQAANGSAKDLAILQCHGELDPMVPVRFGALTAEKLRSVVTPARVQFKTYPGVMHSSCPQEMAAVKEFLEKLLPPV
PREPL inh: inhibits the human prolyl oligopeptidase-like enzyme | Q4J6C6 | recombinant PREPL, fluorescence polarization activity-based probe | hit rate 0.68% among 320,000 | inhibition, % at 5.96 µM;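 further: 0% = enzyme with DMSO and 100% = wells lacking enzyme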
PREPL confirm: confirmation of human PREPL enzyme inhibitors | recombinant PREPL, fluorescence polarization activity probe | hit rate 67% among 2,000 | AID 2803 | shares compounds with PREPL inh | inhibition, % at 5.96 µM;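 further: 0% = protein with DMSO and 100% = wells lacking protein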
Active calls of the source: *; nt = no result given. The list is not random: actives were taken first. Their share in the collection is about 1%. Unless noted, no stated cut-off is given here; in the data, active means inhibition above about 43%; inactive means the rest.

SMILES | proCasp3 act | LYPLA1 counter | proCasp7 act | LYPLA2 counter | PREPL inh | PREPL confirm
OCCN1CCN(c2ncnc3c2c(-c2ccccc2)cn3-c2ccc(F)cc2)CC1 | 4 | 1 | 5 | 3 | 23 | nt
CCC[C@@H](CN1CCC[C@H]1CN1C(N)=NC[C@H]1CC(C)C)N1C[C@@H]([C@H](C)CC)N(CCc2ccc(Cl)c(Cl)c2)C1=N | 5 | nt | -4 | nt | 52* | 40
CSc1ccc(/C=C(/NC(=O)c2ccc(C)cc2)C(=O)Nc2cccc(F)c2)cc1 | 0 | 0 | 2 | 0 | 14 | nt
Cc1ccc(C)c(S(=O)(=O)N2CCN(C(=O)CCc3c[nH]c4ccccc34)CC2)c1 | 0 | 0 | -2 | -2 | 35 | nt
CCN(CC)S(=O)(=O)c1ccc(N2CCOCC2)c(NC(=O)COc2ccc(OC)cc2)c1 | 3 | -2 | 11 | 25 | 8 | nt
COC(=O)c1ccccc1NC(=S)NC(=O)CC(C)C | -8 | 0 | -5 | 6 | 14 | nt
COc1cccc(OCCCOc2ccc([N+](=O)[O-])cc2Cl)c1 | 4 | 0 | 8 | 1 | 4 | nt
O=C(c1ccccc1)c1coc2ccc(O)c(CN3CCOCC3)c12 | 1 | 0 | -2 | -2 | 43* | 44*
Cc1ccc(NC2CCCN(C(=O)CCN3CCCCO3)C2)cc1C (stereo not given) | 7 | 0 | -4 | 2 | 16 | nt
O=C1OC[C@@H]2CCCN2C(=O)[C@@H](CC(=O)N(CCO)Cc2ccccc2)C/C=C\CC[C@H]1Cc1ccc(F)cc1 | -2 | nt | 6 | nt | 44* | 30
CCN(CC(=O)NCc1ccc(Cl)cc1)C(=O)c1cc(S(=O)(=O)N2CCOCC2)ccc1C | -2 | nt | -3 | nt | 11 | nt
COc1ccc(/C=N/Nc2cc(C)nc3ccc(OC)cc23)c(OC)c1 | -17 | 8 | -29 | 2 | 89* | 81*
Cc1c(Cl)cccc1NC(=O)COC(=O)c1c2c(nc3ccccc13)CCN(Cc1ccccc1)C2 | 0 | -19 | 5 | -30 | 51* | 46*
CC(Oc1ccc2c(-c3ccccc3)cc(=O)oc2c1)C(=O)O (stereo not given) | -9 | -6 | 2 | 7 | 0 | nt
C#CCOCCOCCOCCNc1nc(N2CCN(C(=O)CCCCCCCCCCNC(=O)[C@H](CCCCN)n3cc(C)nn3)CC2)nc(N2CCN(C(=O)CCCCCCCCCCNC(=O)[C@H](CCCN=C(N)N)n3cc(C[C@@H](C)CC)nn3)CC2)n1 | -2 | -3 | -2 | 4 | 47* | 56*
O=C(C[C@H]1C/C=C\C[C@@H](Cc2ccc(F)cc2)C(=O)OC[C@@H](Cc2c[nH]c3ccccc23)NC1=O)NCCO | 6 | nt | 8 | nt | 45* | 35
COc1ccc(NC(=O)N(CCN2CCCC2)Cc2cc3cc(OC)c(OC)cc3[nH]c2=O)cc1 | 2 | -1 | 2 | 1 | 58* | 18
Oc1sc(C=Nc2ccc(F)cc2)c2ccccc12 | -28 | -2 | -23 | 8 | 51* | 51*
O=C(Nc1cnn(Cc2ccc(Cl)cc2)c1)c1ccc([N+](=O)[O-])cc1 | -7 | -1 | -4 | 17 | 31 | nt
Cc1cc(N2CCOCC2)nc2ccc(NC(=O)CCC(=O)N3CCN(c4ccc(F)cc4)CC3)cc12 | -1 | 3 | 2 | 9 | 44* | 39
CC(C)NCC(O)Cn1c2c(c3ccccc31)CCc1c-2cnn1-c1ccccc1 (stereo not given) | -14 | 0 | -1 | 0 | 66* | 82*
Cc1ccc(SCc2[nH]nc3c2C2(C(=O)Nc4ccc([N+](=O)[O-])cc42)C(C#N)=C(N)O3)cc1 (stereo not given) | -5 | -5 | 5 | -5 | 2 | nt
CCCS(=O)(=O)N1CCN(C(=O)c2ccc(-c3ccccc3)cc2)CC1 | -1 | 1 | 10 | 18 | 1 | nt
CC(=O)N1CCN(C(=O)c2ccc(C(=O)c3ccccc3)cc2)CC1 | 3 | 4 | 6 | 4 | 1 | nt
O=C(CN1CC[n+]2c(-c3cccs3)csc21)c1ccc(-c2ccccc2)cc1 | 8 | 0 | 7 | 4 | 46* | 42
SMILES | proCasp3 act | LYPLA1 counter | proCasp7 act | LYPLA2 counter | PREPL inh | PREPL confirm
O=C(CN1C(=O)C2C3C=CC(C4CC34)C2C1=O)Nc1cnc2ccccc2c1 (stereo not given) | -1 | -1 | -2 | 4 | -11 | nt
COc1cc(/C=C/[N+](=O)[O-])ccc1OC(=O)/C=C/c1ccc(F)cc1 | -1 | 2 | -1 | 5 | 47* | 46*
Cc1ccc(NC(=O)c2cccc(S(=O)(=O)N3CCN(c4ccc(F)cc4)CC3)c2)nc1 | 6 | -3 | 6 | 3 | -19 | nt
CN(Cc1ccco1)c1ncnc2ccc(-c3ccoc3)cc12 | -6 | -4 | 5 | -12 | 16 | nt
Cc1cccc(C2CC(c3ccc(F)cc3)Nc3nc(N)nn32)c1 (stereo not given) | -6 | -1 | -8 | 2 | 51* | 55*
COc1ccc(C(=O)NCC(=O)N2CCN(c3ccc(Cl)cc3)CC2)cc1 | 1 | -2 | -8 | 1 | 9 | nt
CC(C)n1cnc2c(N(C)c3ccccc3)nc(N(CCN(C)C)Cc3ccccc3)nc21 | 9 | 0 | 4 | 4 | 52* | 48*
CC(=O)C(C)Oc1ncn(-c2ccccc2)n1 (stereo not given) | 2 | 1 | 5 | 4 | 3 | nt
